In data set [1] the test system is Hepatitis C virus. The data set can be described thus: Antiviral activity against HCV genotype 1b infected in human HuH7 cells after 3 days by luciferase reporter assay. Type of data set: functional, cell-based, Hepacivirus hominis. The following applies: Hepatitis C virus, genotype 1b, Huh-7, 72 h; read-out: EC50.
The subject of data set [2] is Hepatitis C virus. The data set can be described thus: Antiviral activity against HCV genotype 1a infected in human HuH7 cells after 3 days by luciferase reporter assay. The format is functional, cell-based, Hepacivirus hominis, subtype 1a. The following applies: Hepatitis C virus, subtype 1a, Huh-7, 72 h; read-out: EC50. Background: Reporter assays use an easily measured gene product as a stand-in for the process of interest.

Data set [3] is described as follows: Half life in human liver microsomes. The format is ADME, microsome. Background: Liver microsomes are vesicles of endoplasmic reticulum, rich in cytochrome P450 enzymes.
Data set [4] in a line: Half life in rat liver microsomes. Type of data set: ADME, microsome.
The nature of data set [5]: Drug uptake in Sprague-Dawley rat liver at 6 mg/kg, po via gavage after 6 hrs by LC-MS/MS analysis. The following applies: read-out: Drug uptake. Type of data set: ADME, organism-based. In short, it runs like this: (§1)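 Fasted rats were dosed orally in 90:10 PEG-400/ethanol; 6 h livers came from satellite animals. In the screening variant, n = 2 and plasma was taken to 6 h with livers at the terminal point. Livers were rinsed, blotted, weighed and homogenized in 2 volumes of 80% acetonitrile in HBSS per gram, then centrifuged. Supernatant and plasma were analysed by LC/MS/MS.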

In the next data set the target is T1, Cytochrome P450 2C8 (Homo sapiens, UniProt P10632).
T1 sequence (P10632 whole entry): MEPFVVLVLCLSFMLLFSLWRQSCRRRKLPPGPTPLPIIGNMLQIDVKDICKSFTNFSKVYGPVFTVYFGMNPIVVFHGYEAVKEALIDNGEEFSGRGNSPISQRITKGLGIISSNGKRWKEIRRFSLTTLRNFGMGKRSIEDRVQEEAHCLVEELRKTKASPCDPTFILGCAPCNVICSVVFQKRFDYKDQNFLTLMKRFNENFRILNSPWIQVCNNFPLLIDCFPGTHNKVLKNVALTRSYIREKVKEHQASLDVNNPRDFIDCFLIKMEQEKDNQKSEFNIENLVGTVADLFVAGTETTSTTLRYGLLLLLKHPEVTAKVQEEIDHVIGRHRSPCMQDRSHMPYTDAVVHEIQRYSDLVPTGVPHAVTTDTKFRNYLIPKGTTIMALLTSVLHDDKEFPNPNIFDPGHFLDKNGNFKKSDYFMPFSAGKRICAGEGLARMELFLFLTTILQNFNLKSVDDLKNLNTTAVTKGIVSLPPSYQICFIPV
The data set can be described thus: Inhibition of microsomal CYP2C8 (unknown origin). Type of data set: ADME.

A short description of data set [6]: Half life in dog liver microsomes. Type of data set: ADME, Canis lupus familiaris, microsome.
Data set [7] can be described thus: Ratio of plasma concentration in human at 25 mg up to 14 days to EC50 for HCV genotype 1b NS5B C316N mutant infected in human HuH7 cells. Summed up: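 Randomized, double-blind, placebo-controlled Phase I multiple ascending dose study in healthy volunteers. Oral amorphous solid dispersion formulation, 30% drug loading, given daily for 14 days at doses up to 400 mg/day. Human plasma exposure was measured and set against the replicon EC50.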

Data set [8] can be described thus: Volume of distribution at steady state in Sprague-Dawley rat at 2 mg/kg, iv by LC/MS/MS analysis. The format is ADME, organism-based. The following applies: Sprague-Dawley, in vivo, read-out: Vdss. Summed up: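 Rats received a 2 mg/kg IV dose in 90:10 PEG-400/ethanol as a 10 min constant-rate jugular infusion. Blood collected predose and at 10, 15, 30, 45, 60 min and 2, 4, 6, 8, 24 h; n = 3. Plasma analyzed by LC/MS/MS. Vss derived by noncompartmental analysis of IV data.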

A short description of data set [9]: Tmax in Sprague-Dawley rat at 6 mg/kg, po administered via gavage by LC/MS/MS analysis. Type of data set: ADME, organism-based. The following applies: in vivo. Summed up:
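Rats fasted overnight, then dosed by gavage at 6 mg/kg in 90:10 PEG-400/ethanol (v/v). Plasma sampled serially from cannula into EDTA tubes predose and at 15, 30, 45, 60 min and 2, 4, 6, 8, 24 h; n = 3. Livers removed at 6 h (satellite animals) and 24 h, homogenized in 80% acetonitrile/HBSS, assayed by LC/MS/MS. Tmax taken directly from observed data.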

Data set [10] is described as follows: AUC in Sprague-Dawley rat at 6 mg/kg, po administered via gavage by LC/MS/MS analysis. The format is ADME, organism-based. The following applies: in vivo. In short, it runs like this:
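Rats were fasted overnight with free access to water, then dosed by gastric gavage with an […] solution in 90:10 PEG-400/ethanol (v/v), n = 3 per group. EDTA plasma was sampled predose and at 15, 30, 45, 60 min and 2, 4, 6, 8, 24 h, then assayed by LC/MS/MS. Parameters come from noncompartmental analysis: Cmax observed directly, AUC by linear/log trapezoidal summation, F as dose-normalized PO/IV AUC ratio.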

Data set [11] concerns Hepatitis C virus. Briefly: Antiviral activity against HCV genotype 1b infected in human HuH7 cells at >= 10 times antiviral EC50 after 3 days by luciferase reporter assay. Type of data set: functional, cell-based. The following applies: Hepacivirus hominis.
Data set [12] can be described thus: Drug uptake in Sprague-Dawley rat liver at 6 mg/kg, po administered via gavage after 24 hrs by LC/MS/MS analysis. The format is ADME, organism-based. The following applies: read-out: Drug uptake. In short, it runs like this: as §1
In data set [13] the test system is Hepatitis C virus. The data set can be described thus: Antiviral activity against HCV genotype 2b infected in human HuH7 cells after 3 days by luciferase reporter assay. The following applies: Huh-7, 72 h. The format is functional, cell-based, Hepacivirus hominis.
Data set [14] is described as follows: Protein binding in human serum. Type of data set: ADME, cell-free. The following applies: read-out: PB (converted).
Data set [15] in a line: Lipophilicity, log D of the compound by shake flask method. Type of data set: physicochemical. The following applies: octanol/water.
A short description of data set [16]: Protein binding in monkey serum. Type of data set: ADME, cell-free, Macaca mulatta. The following applies: rhesus monkey, read-out: PB (converted).
Data set [17] in a line: Effective permeability across apical to basolateral side in human Caco2 cells. The following applies: Caco-2, read-out: Peff. Type of data set: ADME, cell-based. A general note: Passage across Caco-2 layers is used to estimate intestinal permeability.
A short description of data set [18]: Tmax in Sprague-Dawley rat at 6 mg/kg, po administered via gavage using docusate sodium/methocel/water formulation by LC/MS/MS analysis. The format is ADME, organism-based. The following applies: in vivo. Summed up: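 Fasted rats gavaged at 6 mg/kg with a spray-dried dispersion suspension (10% w/w drug loading in 0.02:0.5:99.48 docusate/methocel/water). Serial plasma samples predose and at 15, 30, 45, 60 min and 2, 4, 6, 8, 24 h; n = 3. Plasma analyzed by LC/MS/MS. Tmax read directly from observed concentrations.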

The target in data set [19] is Voltage-gated inwardly rectifying potassium channel KCNH2 (Homo sapiens, UniProt Q12809). Briefly: Inhibition of human ERG by patch clamp assay.
Chain of Voltage-gated inwardly rectifying potassium channel KCNH2 (Q12809 whole entry): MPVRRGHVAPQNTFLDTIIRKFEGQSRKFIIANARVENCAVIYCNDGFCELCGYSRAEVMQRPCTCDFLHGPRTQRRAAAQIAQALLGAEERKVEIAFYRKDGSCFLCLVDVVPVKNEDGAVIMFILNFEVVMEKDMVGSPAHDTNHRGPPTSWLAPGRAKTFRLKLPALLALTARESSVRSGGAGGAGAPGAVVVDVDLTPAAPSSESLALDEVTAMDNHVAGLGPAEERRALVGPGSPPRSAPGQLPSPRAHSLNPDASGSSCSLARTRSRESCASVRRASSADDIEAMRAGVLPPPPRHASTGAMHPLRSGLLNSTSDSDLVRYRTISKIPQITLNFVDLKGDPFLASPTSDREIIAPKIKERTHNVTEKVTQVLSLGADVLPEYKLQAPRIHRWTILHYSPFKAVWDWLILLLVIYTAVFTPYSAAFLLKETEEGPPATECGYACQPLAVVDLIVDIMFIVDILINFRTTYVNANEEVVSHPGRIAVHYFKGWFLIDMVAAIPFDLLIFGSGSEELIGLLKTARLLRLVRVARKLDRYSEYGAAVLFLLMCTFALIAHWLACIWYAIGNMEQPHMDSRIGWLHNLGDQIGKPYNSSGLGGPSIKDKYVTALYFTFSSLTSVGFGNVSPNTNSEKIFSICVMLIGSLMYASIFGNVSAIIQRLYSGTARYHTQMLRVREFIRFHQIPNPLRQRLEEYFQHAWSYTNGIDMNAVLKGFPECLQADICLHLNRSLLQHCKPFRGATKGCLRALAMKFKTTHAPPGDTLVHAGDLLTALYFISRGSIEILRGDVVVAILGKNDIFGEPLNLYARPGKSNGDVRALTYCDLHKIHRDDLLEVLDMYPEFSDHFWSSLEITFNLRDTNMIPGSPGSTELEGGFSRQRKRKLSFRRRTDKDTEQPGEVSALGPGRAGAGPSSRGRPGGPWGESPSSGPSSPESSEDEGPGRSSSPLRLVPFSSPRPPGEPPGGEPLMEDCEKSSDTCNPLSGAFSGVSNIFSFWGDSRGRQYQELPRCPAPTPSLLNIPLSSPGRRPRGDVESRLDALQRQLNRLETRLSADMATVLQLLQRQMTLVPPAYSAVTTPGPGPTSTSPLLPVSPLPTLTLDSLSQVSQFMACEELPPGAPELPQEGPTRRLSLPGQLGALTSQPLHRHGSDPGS
For data set [20], the system named is Homo sapiens. The data set can be described thus: Toxicity in human up to 400 mg/day, po for 14 days. The following applies: in vivo, 336 h.
In data set [21] the test system is Homo sapiens. Briefly: Toxicity in human up to 400 mg, po administered as single dose. The following applies: in vivo.

The results in this text go back to ChEMBL document CHEMBL4014311, “Discovery of a Hepatitis C Virus NS5B Replicase Palm Site Allosteric Inhibitor (BMS-929075) Advanced to Phase 1 Clinical Studies” (J Med Chem, 2017).

Activity calls are given as the source filed them.

The term EC50 denotes the concentration at which the effect is half-maximal. As a reminder, the half-life is the time needed for the level to fall by half in the phase considered. In general, IC50 refers to the concentration that gives 50% inhibition. As a reminder, the Tmax is the time from dosing to the highest level. As a reminder, the AUC is concentration integrated over time. As usually defined, the logD is lipophilicity at a set pH, counting ionised and neutral species. Consider `CNC(=O)c1c(-c2ccc(F)cc2)oc2ccc(-c3cc(C(=O)NC4(c5ncccn5)CC4)ccc3C)c(F)c12` [BMS-929075], for which the EC50 in the data set with Hepatitis C virus [1] was determined as 4 nM; in the data set with Hepatitis C virus [2] it was 9 nM; in the data set on Hepatitis C virus [13] it was 115 nM. Moreover, the half-life in [3], in data set [4] and in [6] was > 2 h throughout. Also, the concentration at 6 h in [5] was 15.1 µM. Further, the IC50 at Cytochrome P450 2C8 turned out to be 6700 nM; in [19], 18000 nM. Also, the Ratio in data set [7] worked out at 10. For the same compound, in data set [8], the Vd is 0.7 L/kg. The Tmax in data set [9] and in data set [18] was 4 h throughout. In data set [10], this compound registered an area under the curve (AUC) of 54.5 µM·h. For the same compound, the result in the data set with Hepatitis C virus [11] was Active. In addition, the concentration at 24 h in data set [12] worked out at 1.12 µM. The fraction unbound in data set [14] was 0.018; in data set [16], 0.028. This compound also returned a logD in data set [15] of 5.09. In data set [17], the Papp A→B is > 10 ×10⁻⁶ cm/s. The Activity entry in the data set with Homo sapiens [20] and in the data set with Homo sapiens [21] was “Non-Toxic” throughout.
